Data on three compounds can be found in article PMC2903661 (Bioorganic & medicinal chemistry, 2010).

Data set [1] deals with T1, CB2 receptors (Mus musculus, UniProt P47936). In words: Blocking dissection study in control CD1 mice. Format: in vivo. Particulars: AM630 3 mg/kg or GW405833 2 mg/kg s.c., 60 min. The essentials:
(§1)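 Control CD1 mice, or CD1 mice 5 days after a single i.p. LPS dose (5 mg/kg in saline, strain O111:B4), received AM630 3 mg/kg or GW405833 2 mg/kg s.c. in DMSO; controls got DMSO vehicle. Radiotracer (~150 GBq/μmol) was given i.v. 30 min later, and tissues were harvested at 60 min and gamma-counted. Whole-brain uptake was %ID/g per body weight normalized by blood; mean ± SD, n=3.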

Data set [2] addresses T1, CB2 receptors. In words: Blocking dissection study in LPS-5-day-treated CD1 mice. In kind it is in vivo. Particulars: for reduction of the specific binding of [11C]1 in whole brain: LPS-5-day mice, AM630 3 mg/kg or GW405833 2 mg/kg s.c., normalized uptake, 60 min, control CD1 mice as measure of non-specific binding. The essentials:
as §1

Data set [3] concerns the target T1, CB2 receptors. Format: in vivo. Conditions: APPswe/PS1dE9 mice.
The target of data set [4] is T1, CB2 receptors. Format: in vivo, mice. The essentials:
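Male CD1 mice got a single i.p. LPS dose (5 mg/kg in saline, strain O111:B4) 3 or 5 days before i.v. radiotracer; untreated CD1 mice served as controls. At 60 min, cerebellum, hippocampus, cortex, brainstem and rest of brain were dissected, weighed and gamma-counted. Uptake was %ID/g tissue (± SD, n=3), and regional ratios were taken as 5-day LPS over control.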

Data set [5] deals with T1, CB2 receptors. In words: Baseline dissection biodistribution of [11C]1 in control CD1 mice. Particulars: i.v., whole body time-activity curve. In kind it is in vivo. The essentials:
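Male CD-1 mice (23-28 g) received the radiotracer (specific radioactivity ~150 GBq/μmol, in saline) by lateral tail vein. They were killed by cervical dislocation at various times after injection. Organs and brain were removed and dissected on ice, then weighed and gamma-counted (counting error below 3%) against injectate aliquots as standards. Uptake was expressed as %ID/g tissue.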

T1 sequence (P47936 whole entry): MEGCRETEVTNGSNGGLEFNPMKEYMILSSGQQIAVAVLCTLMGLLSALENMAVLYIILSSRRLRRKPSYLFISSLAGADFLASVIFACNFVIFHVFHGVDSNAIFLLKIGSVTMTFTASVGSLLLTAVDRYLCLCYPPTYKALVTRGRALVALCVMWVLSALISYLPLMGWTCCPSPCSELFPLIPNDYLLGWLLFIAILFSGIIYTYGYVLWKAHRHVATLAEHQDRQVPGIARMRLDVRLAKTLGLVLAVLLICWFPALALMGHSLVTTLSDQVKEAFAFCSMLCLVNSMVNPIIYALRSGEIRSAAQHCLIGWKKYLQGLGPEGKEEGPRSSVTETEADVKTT

For the compound `COc1ccc2c(c1)c(CCN1CCOCC1)c(C)n2C(=O)c1cccc(Cl)c1Cl` [GW405833], the “difference in normalized whole brain uptake between baseline and blockade” value on CB2 receptors [1] is recorded as “little difference”. For the same compound, the “reduction of the specific binding of [11C]1 in whole brain” value on CB2 receptors [2] is listed as 84%.
Turning to `COc1ccc(C(=O)c2c(C)n(CCN3CCOCC3)c3cc(I)ccc23)cc1` [AM630], on CB2 receptors [3] (AM630, 60 min), the “reduction of radioactivity uptake by blockade in cerebellum and brainstem” value is listed as “insignificant reduction”; the “reduction of radioactivity uptake by blockade in cortex and rest of brain” value is recorded as “significant reduction”. Besides, the “uptake difference between baseline and blockade, brainstem” value at CB2 receptors [3] (AM630 blockade, 60 min, brainstem) was found to be 29%. Also, the “uptake difference between baseline and blockade, cerebellum” value on CB2 receptors [3] (AM630 blockade, 60 min, cerebellum) came out at 29%. Further, the “uptake difference between baseline and blockade, cortex” value at CB2 receptors [3] (AM630 blockade, 60 min, cortex) came out at 36%. The “uptake difference between baseline and blockade, rest of brain” value on CB2 receptors [3] (AM630 blockade, 60 min, rest of brain) turned out to be 33%. Moreover, the “difference in normalized whole brain uptake between baseline and blockade” value on CB2 receptors [1] was “little difference”. In addition, on CB2 receptors [2], the “reduction of the specific binding of [11C]1 in whole brain” value was found to be 78%.
Regarding `Cc1sc(=NC(=O)C2C(C)(C)C2(C)C)n(CCO[11CH3])c1C` [[^11C]1], the “increase of brain uptake versus control mice, LPS three days before (Group 2)” value at CB2 receptors [4] (LPS-3-day-treated CD1 mice versus control, all brain regions) is “insignificant increase”. For the same compound, the “regional uptake ratio of Group 3 to Group 1, cerebellum” value at CB2 receptors [4] (LPS-5-day-treated versus control CD1 mice, %ID/g tissue, cerebellum) is reported as 1.8. On CB2 receptors [4] (LPS-5-day-treated versus control CD1 mice, %ID/g tissue, cortex), the “regional uptake ratio of Group 3 to Group 1, cortex” value amounted to 1.7. Moreover, the “regional uptake ratio of Group 3 to Group 1, hippocampus” value on CB2 receptors [4] (LPS-5-day-treated versus control CD1 mice, %ID/g tissue, hippocampus) stood at 1.9. In addition, the “regional uptake ratio of Group 3 to Group 1, rest of the brain” value on CB2 receptors [4] (LPS-5-day-treated versus control CD1 mice, %ID/g tissue, rest of the brain) is reported as 1.5. For the same compound, on CB2 receptors [5] (brain), the “uptake of [11C]1 in the brain” value was 0.3 %ID/g tissue. Moreover, at CB2 receptors [5] (heart), the “uptake of [11C]1 in the heart” value was found to be 0.7 %ID/g tissue. In addition, the “uptake of [11C]1 in the intestine” value on CB2 receptors [5] (intestine) was determined as 1.5 %ID/g tissue. Also, at CB2 receptors [5] (kidney), the “uptake of [11C]1 in the kidney” value was 2.2 %ID/g tissue. Also, at CB2 receptors [5] (liver), the “uptake of [11C]1 in the liver” value is 4.9 %ID/g tissue. In addition, at CB2 receptors [5] (spleen), the “uptake of [11C]1 in the spleen” value is 1.3 %ID/g tissue. Further, the “specific CB2 cerebral uptake” value on CB2 receptors [2] (LPS-induced mouse model of neuroinflammation, summary) was 78-84%.
